According to ChEMBL document CHEMBL1828531, “Pyrazol-3-propanoic acid derivatives as novel inhibitors of leukotriene biosynthesis in human neutrophils” (Eur J Med Chem, 2011):

biological target: T1, Polyunsaturated fatty acid lipoxygenase ALOX15 (Homo sapiens) (UniProt P16050); test: Inhibition of 15-Lipoxygenase-mediated 15-HETE in human neutrophil assessed as residual activity at 30 uM after 15 mins by HPLC analysis
T1 sequence (whole entry): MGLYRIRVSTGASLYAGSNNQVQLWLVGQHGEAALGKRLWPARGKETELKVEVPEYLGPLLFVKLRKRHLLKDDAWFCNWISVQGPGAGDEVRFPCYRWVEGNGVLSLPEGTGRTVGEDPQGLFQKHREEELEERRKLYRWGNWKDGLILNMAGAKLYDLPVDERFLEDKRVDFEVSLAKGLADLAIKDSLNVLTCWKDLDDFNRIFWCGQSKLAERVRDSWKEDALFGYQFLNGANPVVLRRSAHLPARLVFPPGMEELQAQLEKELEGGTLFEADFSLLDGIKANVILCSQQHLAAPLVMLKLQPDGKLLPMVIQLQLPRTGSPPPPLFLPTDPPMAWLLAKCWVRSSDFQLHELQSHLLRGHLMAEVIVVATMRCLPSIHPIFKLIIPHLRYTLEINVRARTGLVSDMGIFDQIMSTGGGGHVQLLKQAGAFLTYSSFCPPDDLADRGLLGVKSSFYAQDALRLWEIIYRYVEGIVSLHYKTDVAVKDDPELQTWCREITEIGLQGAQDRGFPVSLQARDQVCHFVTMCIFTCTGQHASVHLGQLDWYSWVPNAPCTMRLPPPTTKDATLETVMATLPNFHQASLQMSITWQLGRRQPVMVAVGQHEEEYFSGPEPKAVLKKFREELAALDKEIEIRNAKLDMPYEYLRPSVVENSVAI
Method in brief: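 Freshly isolated human blood neutrophils, 5 × 10^6/mL in PBS pH 7.4 with 1 mg/mL glucose and 1 mM CaCl2, preincubated with compound 15 min at RT. Stimulated with 2.5 µM A23187 plus 20 µM AA for 10 min at 37 °C. Stopped with methanol/HCl, PGB1 internal standard. 12-HETE or 15-HETE measured by HPLC. Residual activity tested at 30 µM.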

Row | Compound | Activity
1 | Cc1ccc(-c2cc(CCC(=O)N3CCN(Cc4ccc(C(C)(C)C)cc4)CC3)nn2-c2ccccc2)cc1 | 261%
2 | CCOC(=O)C1CCN(C(=O)CCc2cc(-c3ccc(C)cc3)n(-c3ccccc3)n2)CC1 | 196%
3 | Cc1ccc(-c2cc(CCC(=O)N3CCN(Cc4ccc(C(C)(C)C)cc4)CC3)nn2-c2ccc3ccccc3n2)cc1 | 145%
4 | CCOC(=O)C1CCN(C(=O)CCc2cc(-c3ccc(C)cc3)n(-c3ccc4ccccc4n3)n2)CC1 | 149%
5 | Cc1ccc(-c2cc(CCC(=O)Oc3ccc(C(C)C)cc3)nn2-c2ccc3ccccc3n2)cc1 | 92%
6 | CC(C)(C)c1ccc(CN2CCN(C(=O)CCc3cc(-c4ccc(F)cc4)n(-c4ccc(Cl)nn4)n3)CC2)cc1 | 175%
7 | Cc1ccc(-c2cc(CCC(=O)Oc3ccc(C(C)C)cc3)nn2-c2ccccc2)cc1 | 124%
8 | CCOC(=O)C1CCN(C(=O)CCc2cc(-c3ccc(C(F)(F)F)cc3)n(-c3ccc(Cl)nn3)n2)CC1 | 71%
